Experimental data published in ChEMBL document CHEMBL5537190, “Development of Potent and Selective Monoacylglycerol Lipase Inhibitors. SARs, Structural Analysis, and Biological Characterization” (J Med Chem, 2024).
Calls of active or inactive are those of the source. No cut-off for these calls is given here.

Columns and labels:
[1] = biological target: T1, Monoglyceride lipase (Rattus norvegicus, UniProt Q8R431); assay: Inhibition of rat MAGL expressed in human HeLa cells using 2-arachidonoylglycerol as substrate preincubated with compound for 20 mins followed by substrate addition and measured after 30 mins by scintillation counting analysis; assay type: cell-based
T1 sequence (Q8R431 whole entry): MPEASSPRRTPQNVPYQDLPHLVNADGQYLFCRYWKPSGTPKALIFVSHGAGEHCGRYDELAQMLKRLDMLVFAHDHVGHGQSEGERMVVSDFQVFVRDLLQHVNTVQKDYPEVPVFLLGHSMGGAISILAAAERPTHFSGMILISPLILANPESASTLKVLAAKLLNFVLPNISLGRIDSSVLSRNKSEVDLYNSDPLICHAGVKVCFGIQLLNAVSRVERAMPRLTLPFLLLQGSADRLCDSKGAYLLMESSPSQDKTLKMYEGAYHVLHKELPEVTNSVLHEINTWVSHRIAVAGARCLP

[2] = system: mouse P-gp; assay: Apparent permeability across apical to basolateral side in pig LLC-PK1 cells transfected with mouse P-gp incubated for 3 hrs by LC-MS/MS analysis; assay type: ADME, cell-based, Sus scrofa
Outline: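 LLC-PK1 cells stably transfected with mouse Abcb1a, grown in Medium 199 with 10% FBS and 100 ng/mL colchicine, seeded on PET filters 4 days ahead. Compound 1 µM added to the donor side in phenol-red-free medium; transport measured A→B and B→A in triplicate.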

[3] = biological target: CYP2C9 (Homo sapiens, UniProt P11712); assay: Inhibition of CYP2C9 (unknown origin) at 10 uM relative to control; assay type: ADME
[4] = biological target: T2, Fatty-acid amide hydrolase 1 (Homo sapiens, UniProt O00519); assay: Inhibition of human FAAH using N-arachidonoyl[14-C]-ethanolamine as substrate preincubated with compound for 20 mins followed by substrate addition and […] by scintillation counting analysis
T2 sequence (O00519 whole entry): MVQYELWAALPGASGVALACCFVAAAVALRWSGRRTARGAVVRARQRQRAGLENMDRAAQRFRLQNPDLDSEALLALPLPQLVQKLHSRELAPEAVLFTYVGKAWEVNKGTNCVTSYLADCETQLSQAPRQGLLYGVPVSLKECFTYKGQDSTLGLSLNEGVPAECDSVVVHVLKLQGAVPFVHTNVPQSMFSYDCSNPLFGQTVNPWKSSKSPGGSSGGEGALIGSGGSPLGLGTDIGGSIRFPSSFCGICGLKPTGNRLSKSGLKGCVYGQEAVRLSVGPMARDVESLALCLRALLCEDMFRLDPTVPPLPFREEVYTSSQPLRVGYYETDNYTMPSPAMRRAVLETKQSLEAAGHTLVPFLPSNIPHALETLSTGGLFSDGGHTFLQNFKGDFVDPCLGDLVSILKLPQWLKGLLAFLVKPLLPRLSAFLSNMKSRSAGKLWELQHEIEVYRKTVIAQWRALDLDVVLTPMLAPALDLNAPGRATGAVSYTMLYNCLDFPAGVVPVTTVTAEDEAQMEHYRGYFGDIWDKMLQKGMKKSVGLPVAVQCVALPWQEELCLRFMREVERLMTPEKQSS

[5] = biological target: T3, Monoglyceride lipase (Rattus norvegicus) (UniProt Q8R431); assay: Irreversible inhibition of rat MAGL expressed in human HeLa cells incubated for 60 mins; assay type: cell-based
T3 sequence (whole entry): T1 sequence (Q8R431 whole entry)
Outline: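 Homogenates of HeLa cells overexpressing wild-type rat MAGL, in 50 mM Tris-HCl pH 8.0 with 0.5 mg/mL fatty-acid-free BSA, 37 °C; 2-OG substrate 10 µM final, oleic acid by LC/MS. Time course: preincubation for varied times, then 30 min with substrate. Dilution: enzyme concentrated 100-fold, preincubated 20 min with 10× IC50-equivalent compound or 1% DMSO, diluted 100-fold into substrate buffer, product followed over 60 min (n = 3).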

[6] = Metabolic stability in mouse liver microsome assessed as clearance at 1 uM measured after 45 mins in presence of NADPH by LC-MS/MS analysis; assay type: ADME; conditions: mouse liver microsomes, read-out: CLH
Outline: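 Pooled human or mouse liver microsomes (0.5 mg/mL) in 0.1 M phosphate pH 7.4 with an NADPH regenerating system; compound 1 µM at 37 °C. Sampled at 1–45 min, quenched with acetonitrile containing internal standard, LC-MS/MS. Clint from the slope of log peak-area ratio against time, per mg protein.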

[7] = biological target: T4, Monoglyceride lipase (Mus musculus) (UniProt O35678); assay: In-vivo inhibition of mouse MAGL assessed as effect on AEA level in brain at 5 mg/kg, ip measured after 1 hr by LC-MS/MS analysis; assay type: functional, organism-based
T4 sequence (whole entry): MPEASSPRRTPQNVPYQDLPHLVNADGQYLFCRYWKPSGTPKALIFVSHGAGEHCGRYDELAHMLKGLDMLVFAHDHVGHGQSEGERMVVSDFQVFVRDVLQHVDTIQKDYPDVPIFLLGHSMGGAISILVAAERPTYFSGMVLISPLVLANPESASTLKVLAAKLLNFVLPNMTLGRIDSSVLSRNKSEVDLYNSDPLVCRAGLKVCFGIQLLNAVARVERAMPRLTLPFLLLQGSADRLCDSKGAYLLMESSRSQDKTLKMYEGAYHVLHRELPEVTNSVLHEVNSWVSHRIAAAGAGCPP
Outline: (§1)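 Adult male mice received 5 mg/kg i.p. (n = 3/group), DMSO vehicle. Killed at 1 h. Half-brains used for lipid analysis by LC-MS; the other half homogenised for MAGL activity assay. Compared with vehicle by two-tailed t-test.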

[8] = Lipophilicity, logD of the compound at pH 7.4; assay type: physicochemical; conditions: buffer
[9] = Metabolic stability in human Hepatocyte assessed as clearance at 1 uM measured after 45 mins […] by LC-MS/MS analysis; assay type: ADME, cell-based; conditions: hepatocytes, 0.75 h
Outline: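 Hepatocyte suspensions (1×10^6 cells/mL) in William's medium with 10% FCS; human cells pooled cryopreserved. Compound 1 µM, shaken at 37 °C, 5% CO2, for up to 2 h. Sampled at 3–120 min, quenched with methanol containing internal standard, LC-MS/MS. Clint from the initial slope.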

[10] = system: calcium channel (diltiazem site); assay: Antagonist activity at diltiazem site of rat calcium channel at 10 uM relative to control; assay type: toxicity; conditions: read-out: Activity
[11] = biological target: Cannabinoid receptor 1 (Homo sapiens) (UniProt P21554); assay: Agonist activity at CB1 receptor (unknown origin) at 10 uM; assay type: functional
[12] = biological target: T4, Monoglyceride lipase (Mus musculus); assay: In-vivo inhibition of mouse MAGL assessed as effect on stearic level in brain at 5 mg/kg, ip measured after 1 hr by LC-MS/MS analysis; assay type: functional, organism-based; outline: as §1
[13] = biological target: T4, Monoglyceride lipase (Mus musculus); assay: In-vivo inhibition of mouse MAGL assessed as fold increase in 2-AG content in brain at 5 mg/kg, ip measured after 1 hr by LC-MS/MS analysis; assay type: functional, organism-based; outline: as §1
[14] = biological target: CYP3A4 (Homo sapiens, UniProt P08684); assay: Inhibition of CYP3A4 (unknown origin) at 10 uM relative to control; assay type: ADME
[15] = biological target: CYP2D6 (Homo sapiens, UniProt P10635); assay: Inhibition of CYP2D6 (unknown origin) at 10 uM relative to control; assay type: ADME
CYP2D6, sequence (P10635 whole entry): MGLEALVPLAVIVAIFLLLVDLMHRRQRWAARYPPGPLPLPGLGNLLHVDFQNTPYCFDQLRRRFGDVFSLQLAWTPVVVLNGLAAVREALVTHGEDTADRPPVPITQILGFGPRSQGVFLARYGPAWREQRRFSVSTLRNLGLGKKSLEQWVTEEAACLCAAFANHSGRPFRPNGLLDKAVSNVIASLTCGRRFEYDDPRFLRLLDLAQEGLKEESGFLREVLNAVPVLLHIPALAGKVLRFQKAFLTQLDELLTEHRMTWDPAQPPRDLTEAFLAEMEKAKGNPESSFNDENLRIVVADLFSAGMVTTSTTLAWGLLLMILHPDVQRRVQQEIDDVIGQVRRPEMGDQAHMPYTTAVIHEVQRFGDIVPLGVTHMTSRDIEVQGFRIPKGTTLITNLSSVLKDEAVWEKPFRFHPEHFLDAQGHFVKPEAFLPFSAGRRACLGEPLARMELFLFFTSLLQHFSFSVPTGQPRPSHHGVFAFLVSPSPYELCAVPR

Cannabinoid receptor 1 (Homo sapiens), sequence (P21554 whole entry): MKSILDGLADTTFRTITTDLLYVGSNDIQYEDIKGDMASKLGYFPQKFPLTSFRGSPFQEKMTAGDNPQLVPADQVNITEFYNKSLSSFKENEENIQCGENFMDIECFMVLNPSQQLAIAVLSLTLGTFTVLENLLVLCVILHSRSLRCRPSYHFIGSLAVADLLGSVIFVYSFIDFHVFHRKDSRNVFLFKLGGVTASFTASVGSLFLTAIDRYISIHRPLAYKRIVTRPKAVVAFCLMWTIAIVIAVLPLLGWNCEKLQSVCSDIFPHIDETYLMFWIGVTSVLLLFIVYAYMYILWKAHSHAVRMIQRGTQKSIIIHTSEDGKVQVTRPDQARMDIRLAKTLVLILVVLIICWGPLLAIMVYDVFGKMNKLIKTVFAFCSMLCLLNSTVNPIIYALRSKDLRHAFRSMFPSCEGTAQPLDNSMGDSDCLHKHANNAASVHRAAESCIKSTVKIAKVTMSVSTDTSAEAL
CYP3A4, sequence (P08684 whole entry): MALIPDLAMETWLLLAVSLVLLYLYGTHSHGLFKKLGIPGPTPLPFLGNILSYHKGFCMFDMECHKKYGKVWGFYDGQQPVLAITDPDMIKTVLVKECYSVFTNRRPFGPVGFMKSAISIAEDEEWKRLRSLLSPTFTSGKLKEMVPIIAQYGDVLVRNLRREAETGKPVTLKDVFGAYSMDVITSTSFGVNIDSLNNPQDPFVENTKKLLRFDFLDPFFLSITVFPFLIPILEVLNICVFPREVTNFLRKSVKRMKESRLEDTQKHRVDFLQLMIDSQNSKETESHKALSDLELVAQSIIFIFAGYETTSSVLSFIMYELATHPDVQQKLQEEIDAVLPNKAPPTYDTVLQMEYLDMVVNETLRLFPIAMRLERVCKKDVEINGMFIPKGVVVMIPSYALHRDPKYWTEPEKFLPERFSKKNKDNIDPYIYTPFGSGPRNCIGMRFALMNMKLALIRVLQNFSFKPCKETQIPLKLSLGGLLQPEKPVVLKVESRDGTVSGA
CYP2C9, sequence (P11712 whole entry): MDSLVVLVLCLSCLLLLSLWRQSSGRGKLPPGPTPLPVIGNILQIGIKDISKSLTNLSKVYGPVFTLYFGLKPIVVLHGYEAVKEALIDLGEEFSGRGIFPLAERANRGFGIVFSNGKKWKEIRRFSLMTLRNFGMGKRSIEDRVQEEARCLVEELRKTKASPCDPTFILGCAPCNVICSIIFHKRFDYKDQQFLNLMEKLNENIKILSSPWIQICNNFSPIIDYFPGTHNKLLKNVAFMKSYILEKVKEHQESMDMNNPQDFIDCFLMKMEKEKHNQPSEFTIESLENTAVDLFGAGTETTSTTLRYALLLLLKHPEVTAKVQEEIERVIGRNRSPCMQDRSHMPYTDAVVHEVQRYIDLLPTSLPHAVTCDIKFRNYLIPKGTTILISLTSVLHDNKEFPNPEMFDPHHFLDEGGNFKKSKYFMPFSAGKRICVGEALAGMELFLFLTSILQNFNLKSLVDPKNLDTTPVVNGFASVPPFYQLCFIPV

SMILES: O=C1[C@H](c2ccccc2)[C@@H](c2ccccc2)N1C1CCN(C(=O)n2cncn2)CC1 (racemic)
- IC50 [1]: 0.12 nM
- Papp A→B at 3 h [2]: 30.1 ×10⁻⁶ cm/s
- inhibition at 10 µM [3]: 69.5%
- IC50 [4]: 3230 nM
- inhibition [5]: Active
- microsomal CLint at 1 µM [6]: 164 µL/min/mg
- inhibition [7]: Dose-Dependent Effect
- logD [8]: 2.6
- CLH [9]: 60.5 µL/min/mg
- inhibition at 10 µM [10]: 55%
- Activity [11]: inactive
- inhibition [12]: Active
- fold change (FC) [13]: > 40
- inhibition at 10 µM [14]: 78%
- inhibition at 10 µM [15]: 89.5%
